According to publication PMC4256430 (Journal of immunology (Baltimore, Md. : 1950), 2010):
“Also recorded” adds a separate entry of the source. Like-named read-outs stand apart in the source and are kept apart here. No end group written: not given here.

How the values were obtained:
[1] = tested on: ERK phosphorylation in peritoneal Mϕs (WT and Fpr2^−/−); test: ERK phosphorylation in Mϕs; type: cell-based, mouse; conditions: concentration range, 10 min at 37°C, n = 3; for ERK phosphorylation, Fpr2^−/− Mϕs: Fpr2^−/− Mϕs compared with WT
Outline: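 Peritoneal macrophages from WT littermates and Fpr2−/− mice were equilibrated 30 min in Glutamax DMEM with penicillin/streptomycin, then exposed to ligand concentration ranges for 10 min at 37°C. Lysates underwent SDS-PAGE and PVDF transfer. Blots were probed overnight for phospho-p44/42 and total p44/42 (each 1:1000), with HRP anti-rabbit and ECL detection. Read-out was the phospho-/total ERK ratio, from three distinct cultures (Mann-Whitney U).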

[2] = tested on: IL-1β–induced Gr1^+ cell recruitment, WT and Fpr2^−/− mice; test: IL-1β–induced air pouch, Gr1^+ cell; type: in vivo, mouse; conditions: 4 h; for inhibition of IL-1β-promoted Gr1^+ cell recruitment, WT: Ac2–26 dose-dependent, LXA4 and Cpd43 at anti-inflammatory doses, n = 6, p < 0.01
FPR2/ALX = conditions: ref [32]; cited from earlier work
Fpr2 [3] = conditions: cited from earlier work
all FPRs = conditions: in vitro experimental settings; ref [33]; cited from earlier work
Fpr2 [4] = type: binding, mouse; conditions: WT Mϕs; [125I]-labeled W-peptide
Outline: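 Primary peritoneal macrophages (10 × 10^6 cells/ml in PBS with Ca2+/Mg2+) were incubated with [125I]W-peptide tracer for 1 h on ice. Excess unlabeled W-peptide defined nonspecific binding; specific binding was calculated as total minus nonspecific. Cells were collected on GF/C filters by vacuum filtration and washed three times with ice-cold 10 mM Tris-HCl. Bound counts were read on a γ-counter. The experiment was repeated three times.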

Mϕs (WT and Fpr2^−/−) = test: Mϕ chemotaxis; type: cell-based, mouse; conditions: 120 min, 37°C, 5-μm pores; for Mϕ chemotaxis, Fpr2^−/− compared with WT: Fpr2^−/− Mϕs, for fMLP at concentrations >1 μM
Outline: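 Macrophages were either bone-marrow-derived (5 d in 20% FCS/30% L929-conditioned DMEM) or peritoneal cells elicited by Biogel (harvested 4 d after i.p. 2% P-100). Cells were suspended at 4 × 10^6/ml in RPMI 1640 with 0.1% BSA. 10^5 cells were placed above 5-μm polycarbonate filters, with stimuli below, for 120 min at 37°C/5% CO2. Migrated cells were quantified by 4 h alamarBlue fluorescence (ex 530–560, em 590 nm) against a macrophage standard curve. Three experiments, each in quadruplicate.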

[5] = tested on: zymosan-elicited Gr1^+ cell influx, WT and Fpr2^−/− mice; test: Zymosan-induced peritonitis, Gr1^+ cell recruitment; type: in vivo, mouse; conditions: 1 mg i.v. −10 min, zymosan 1 mg i.p., 4 h, n = 6, NS, mean ± SEM
Outline: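 Peritonitis was induced in WT and Fpr2−/− mice with zymosan A, 1 mg i.p. in 0.5 ml PBS. Test protein (1 mg) was given i.v. 10 min before zymosan. Cavities were lavaged at 4 h with PBS containing 25 U/ml heparin and 0.3 mM EDTA. Gr1+ cell influx was quantified by Turk's differential counts and flow cytometry, with percentage of events multiplied by total count per cavity.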

fpr1^−/− mice = conditions: ref [42]; cited from earlier work

CC(C)c1c(NC(=O)Nc2ccc(Cl)cc2)c(=O)n(-c2ccccc2)n1C [Cpd43]
ERK phosphorylation, WT Mϕs [1]: concentration-dependent rapid phosphorylation of ERK
effect on IL-1β-promoted cell recruitment, Fpr2^−/− ([2]; Fpr2^−/− mice, i.v., air pouch): ineffective
inhibition of IL-1β-promoted Gr1^+ cell recruitment, WT ([2]; WT mice, i.v., air pouch): 50–75%
FPR2/ALX agonism (FPR2/ALX): selective nonpeptidic FPR2/ALX agonist

CCCCC[C@H](O)/C=C/C=C\C=C\C=C\[C@@H](O)[C@@H](O)CCCC(=O)O [LXA4, lipoxin A4]
effect on IL-1β-promoted cell recruitment, Fpr2^−/− ([2]; Fpr2^−/− mice, i.v., air pouch): ineffective
inhibition of IL-1β-promoted Gr1^+ cell recruitment, WT ([2]; WT mice, i.v., air pouch): 50–75%
activation of Fpr2 (Fpr2 [3]; ref [23]): known to be activated

C[C@@H]1C[C@H]2[C@@H]3CCC4=CC(=O)C=C[C@]4(C)[C@@]3(F)[C@@H](O)C[C@]2(C)[C@@]1(O)C(=O)COP(=O)([O-])[O-].[Na+].[Na+] [dexamethasone, dexamethasone 21-phosphate disodium salt]
efficacy in air pouch, Fpr2^−/− mice ([2]; Fpr2^−/− mice, dexamethasone 0.5 mg/kg i.v. −1 h, IL-1β 20 ng): reduced efficacy
Gr1^+ cell infiltrate into air pouch, WT ([2]; WT mice, dexamethasone 0.5 mg/kg i.v. −1 h, IL-1β 20 ng): significantly reduced

Ac-AMVSEFLKQAWIENEEQEYVVQTVK [Ac2–26]
activation of FPRs (all FPRs): known to activate all FPRs

WKYMVm [W-peptide]
binding sites revealed by Scatchard plot (Fpr2 [4]): both high- and low-affinity binding sites
ERK phosphorylation, Fpr2^−/− Mϕs [1]: absent
ERK phosphorylation, WT Mϕs [1]: concentration-dependent rapid phosphorylation of ERK
ligand activity / affinity at Fpr2 (Fpr2 [3]; high-affinity ligand, ref [30]): high-affinity ligand for Fpr2

formyl-Met-Leu-Phe [fMLP]
concentration for optimal Mϕ chemotaxis (Mϕs (WT and Fpr2^−/−); mean of three experiments in quadruplicate): 1 µM
Mϕ chemotaxis, Fpr2^−/− compared with WT (Mϕs (WT and Fpr2^−/−)): attenuated significantly

B1: hrAnxA1: GST-tagged human recombinant annexin A1, produced in Escherichia coli (protein, UniProt P04083 2-346, looked up)
Annexin A1: AMVSEFLKQAWFIENEEQEYVQTVKSSKGGPGSAVSPYPTFNPSSDVAALHKAIMVKGVDEATIIDILTKRNNAQRQQIKAAYLQETGKPLDETLKKALTGHLEEVVLALLKTPAQFDADELRAAMKGLGTDEDTLIEILASRTNKEIRDINRVYREELKRDLAKDITSDTSGDFRNALLSLAKGDRSEDFGVNEDLADSDARALYEAGERRKGTDVNVFNTILTTRSYPQLRRVFQKYTKYSKHDMNKVLDLELKGDIEKCLTAIVKCATSKPAFFAEKLHQAMKGVGTRHKALIRIMVSRSEIDMNDIKAFYQKMYGISLCQAILDETKGDYEKILVALCGGN
modifications: GST tag
inhibition of PMN accumulation in air pouch, Fpr2^−/− mice ([2]; Fpr2^−/− mice, i.v. −10 min, IL-1β 20 ng, NS): 25–30%
inhibition of PMN accumulation in air pouch, dose dependence ([2]; WT mice, i.v. −10 min, IL-1β 20 ng): dose-response inhibition
reduction of Gr1^+ cell content in peritoneal fluids, Fpr2^−/− [5]: −5 ± 12%
anti-migratory action in fpr1^−/− mice (fpr1^−/− mice): a high proportion of the anti-migratory action of hrAnxA1 is retained

B2: SAA: serum amyloid A, purchased from PeproTech (protein, UniProt P0DJI8 19-122, looked up)
Serum amyloid A-1 protein: RSFFSFLGEAFDGARDMWRAYSDMREANYIGSDKYFHARGNYDAAKRGPGGAWAAEVITDARENIQRFFGHGAEDSLADQAANEWGRSGKDPNHFRPAGLPEKY
Mϕ chemotaxis, Fpr2^−/− compared with WT (Mϕs (WT and Fpr2^−/−)): absent
Mϕ chemotaxis, WT (Mϕs (WT and Fpr2^−/−); WT Mϕs): promoted consistently
ERK phosphorylation, Fpr2^−/− Mϕs [1]: unchanged; also recorded: retained; also recorded: not diminished
effect on IL-1β-promoted cell recruitment, Fpr2^−/− ([2]; Fpr2^−/− mice, i.v., air pouch): did not share this response
increase in number of cells recruited by IL-1β over control ([2]; WT mice, i.v., air pouch, control values of 3.0 ± 0.4 × 10^6 per cavity): 1.5 fold
activation of Fpr2 (Fpr2 [3]; ref [22]): known to be activated
